From ChEMBL document CHEMBL3822384, “2-(3-Methoxyphenyl)quinazoline Derivatives: A New Class of Direct Constitutive Androstane Receptor (CAR) Agonists” (J Med Chem, 2016)
Activity calls are given as the source filed them. No cut-off for these calls is given here.

How the values were obtained:
[1] = biological target: Cytochrome P450 3A4 (Homo sapiens, UniProt P08684); assay: Inhibition of recombinant human CYP3A4 by P450-Glo luminescence assay; format: ADME
[2] = biological target: T1, Vitamin D3 receptor (Homo sapiens) (UniProt P11473); assay: Agonist activity at VDR in human primary hepatocytes assessed as upregulation of CYP2C9 mRNA expression at 10 uM after 24 hrs by qRT-PCR method; format: cell-based; settings: Hepatocyte
T1 sequence (whole entry): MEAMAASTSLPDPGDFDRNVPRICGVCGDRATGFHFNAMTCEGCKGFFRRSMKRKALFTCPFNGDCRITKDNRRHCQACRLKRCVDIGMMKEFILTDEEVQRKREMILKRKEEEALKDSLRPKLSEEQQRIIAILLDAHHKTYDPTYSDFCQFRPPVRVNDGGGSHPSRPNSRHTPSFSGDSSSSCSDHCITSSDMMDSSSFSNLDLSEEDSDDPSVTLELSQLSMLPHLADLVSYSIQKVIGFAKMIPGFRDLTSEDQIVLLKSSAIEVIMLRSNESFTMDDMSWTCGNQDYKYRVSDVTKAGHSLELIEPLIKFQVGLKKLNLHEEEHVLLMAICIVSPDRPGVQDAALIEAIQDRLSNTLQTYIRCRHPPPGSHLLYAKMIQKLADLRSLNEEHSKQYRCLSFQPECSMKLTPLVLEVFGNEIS

[3] = biological target: T1, Vitamin D3 receptor (Homo sapiens); assay: Agonist activity at VDR in human primary hepatocytes assessed as upregulation of MDR/ABCB1 mRNA expression at 10 uM after 24 hrs by qRT-PCR method; format: cell-based; settings: Hepatocyte
[4] = biological target: T1, Vitamin D3 receptor (Homo sapiens); assay: Agonist activity at VDR in human primary hepatocytes assessed as upregulation of CYP3A4 mRNA expression at 10 uM after 24 hrs by qRT-PCR method; format: cell-based; settings: Hepatocyte
[5] = biological target: T2, Nuclear receptor subfamily 1 group I member 3 (Homo sapiens, UniProt Q14994); assay: Agonist activity at CAR expressed in human HepG2 cells at 1 to 20 uM after 48 hrs by p(ER6)3-luciferase reporter gene assay; format: cell-based; settings: hepg2, 48 h
T2 sequence (Q14994 whole entry): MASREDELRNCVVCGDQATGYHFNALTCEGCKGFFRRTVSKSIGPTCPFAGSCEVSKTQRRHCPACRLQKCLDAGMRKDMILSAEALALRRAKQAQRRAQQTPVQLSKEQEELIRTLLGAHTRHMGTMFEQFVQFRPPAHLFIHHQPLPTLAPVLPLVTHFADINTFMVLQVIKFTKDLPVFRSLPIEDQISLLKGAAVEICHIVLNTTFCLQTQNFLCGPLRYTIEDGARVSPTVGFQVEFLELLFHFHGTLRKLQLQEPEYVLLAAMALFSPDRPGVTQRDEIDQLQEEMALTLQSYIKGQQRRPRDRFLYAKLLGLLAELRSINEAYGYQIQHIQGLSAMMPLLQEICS
In short: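 HepG2 cells transiently co-transfected with p(ER6)3-luc reporter, wild-type CAR expression vector and pRL-TK normalization plasmid; after 24 h stabilization, treated with compounds or vehicle (DMSO 0.1%, v/v) for 48 h. Firefly and Renilla luciferase read; fold change versus vehicle (set to 1), means ± SD of triplicates from a representative experiment.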

[6] = biological target: T2, Nuclear receptor subfamily 1 group I member 3; assay: Agonist activity at human GAL4-fused CAR LBD (108 to 348 residues) expressed in human HepG2 cells assessed as receptor binding to SRC1-VP16 fusion protein at 5 to 20 uM after 24 hrs by luciferase reporter gene assay; format: cell-based; settings: hepg2, 24 h
[7] = biological target: Cytochrome P450 2D6 (Homo sapiens, UniProt P10635); assay: Inhibition of recombinant human CYP2D6 by P450-Glo luminescence assay; format: ADME
Cytochrome P450 2D6, sequence (P10635 whole entry): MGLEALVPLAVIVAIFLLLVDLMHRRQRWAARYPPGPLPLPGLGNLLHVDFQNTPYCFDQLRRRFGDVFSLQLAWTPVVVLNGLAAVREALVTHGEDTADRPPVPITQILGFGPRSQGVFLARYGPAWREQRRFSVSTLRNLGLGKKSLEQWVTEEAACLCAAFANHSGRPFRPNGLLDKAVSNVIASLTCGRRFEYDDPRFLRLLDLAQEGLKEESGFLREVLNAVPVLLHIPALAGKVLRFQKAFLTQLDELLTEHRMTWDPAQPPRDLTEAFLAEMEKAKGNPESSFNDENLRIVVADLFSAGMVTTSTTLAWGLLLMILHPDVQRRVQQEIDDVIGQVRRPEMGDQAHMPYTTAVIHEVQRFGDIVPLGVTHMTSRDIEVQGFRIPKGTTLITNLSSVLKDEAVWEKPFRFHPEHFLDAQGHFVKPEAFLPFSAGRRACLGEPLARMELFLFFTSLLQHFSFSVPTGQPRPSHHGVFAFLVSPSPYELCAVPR

[8] = biological target: T3, Cytochrome P450 1A2 (Homo sapiens, UniProt P05177); assay: Inhibition of recombinant human CYP1A2 by P450-Glo luminescence assay; format: ADME
T3 sequence (P05177 whole entry): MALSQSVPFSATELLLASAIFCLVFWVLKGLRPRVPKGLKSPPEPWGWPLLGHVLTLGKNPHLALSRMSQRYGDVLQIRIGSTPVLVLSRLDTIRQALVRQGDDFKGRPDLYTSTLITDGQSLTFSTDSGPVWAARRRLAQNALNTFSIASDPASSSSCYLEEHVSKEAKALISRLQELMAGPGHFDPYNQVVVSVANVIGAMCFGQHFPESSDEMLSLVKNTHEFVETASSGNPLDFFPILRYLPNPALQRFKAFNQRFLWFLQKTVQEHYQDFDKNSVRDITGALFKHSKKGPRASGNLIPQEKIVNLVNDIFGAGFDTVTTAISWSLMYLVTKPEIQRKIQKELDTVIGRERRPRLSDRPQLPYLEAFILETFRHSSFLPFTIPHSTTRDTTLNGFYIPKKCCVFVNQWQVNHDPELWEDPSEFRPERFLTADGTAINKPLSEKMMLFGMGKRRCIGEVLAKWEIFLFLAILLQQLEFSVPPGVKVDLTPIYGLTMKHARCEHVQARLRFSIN

[9] = biological target: T4, Vitamin D3 receptor (Homo sapiens, UniProt P11473); assay: Agonist activity at VDR expressed in human HuH7 cells after 24 hrs by pDR3-luciferase reporter gene assay; format: cell-based, Huh-7
T4 sequence (P11473 whole entry): T1 sequence (whole entry)

[10] = biological target: T1, Vitamin D3 receptor (Homo sapiens); assay: Agonist activity at VDR in human primary hepatocytes assessed as upregulation of CYP3A5 mRNA expression at 10 uM after 24 hrs by qRT-PCR method; format: cell-based; settings: Hepatocyte

Cytochrome P450 3A4, sequence (P08684 whole entry): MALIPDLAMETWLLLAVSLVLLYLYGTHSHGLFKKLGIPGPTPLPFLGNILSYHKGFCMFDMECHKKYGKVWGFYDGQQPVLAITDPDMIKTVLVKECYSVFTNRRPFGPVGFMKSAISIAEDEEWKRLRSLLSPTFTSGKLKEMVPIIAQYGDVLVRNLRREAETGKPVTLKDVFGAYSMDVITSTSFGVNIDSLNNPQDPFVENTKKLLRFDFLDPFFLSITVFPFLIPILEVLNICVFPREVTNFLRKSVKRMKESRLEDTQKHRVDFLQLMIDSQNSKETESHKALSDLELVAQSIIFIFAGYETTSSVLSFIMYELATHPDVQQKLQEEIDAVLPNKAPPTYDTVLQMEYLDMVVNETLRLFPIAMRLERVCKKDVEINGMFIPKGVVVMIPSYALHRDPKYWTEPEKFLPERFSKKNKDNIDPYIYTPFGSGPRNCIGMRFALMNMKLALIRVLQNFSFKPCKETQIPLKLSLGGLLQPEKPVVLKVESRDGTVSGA

SMILES | IC50 ([1]; read-out: IC50) [nM] | Activity [2] | Activity [3] | Activity [4] | Activity [5] | Activity [6] | IC50 ([7]; read-out: IC50) [nM] | IC50 [8] [nM] | EC50 [9] [nM] | Activity [10] | IC50 [7] | IC50 [1]
COc1cccc(-c2nc(SC)c3ccccc3n2)c1 | 22900 | Active | Active | Active | Active | Active | 17300 | 420 | > 3000 | Active | – | –
COc1cccc(-c2nc(OC)c3ccccc3n2)c1 | 12900 | Active | Active | Active | Active | Active | – | 180 | 1950 | Active | Not Active | –
COc1cccc(-c2nc3ccccc3c(=S)[nH]2)c1 | – | Active | Active | Active | Active | Active | – | 750 | 510 | Active | Not Active | Not Active
